Source: ChEMBL document CHEMBL3526056, “Characterization of in vitro glucuronidation clearance of a range of drugs in human kidney microsomes: comparison with liver and intestinal glucuronidation and impact of albumin” (Drug Metab Dispos, 2012)

Tests used:
[1] = biological target: T1, UDP-glucuronosyltransferase 2B7 (Homo sapiens, UniProt P16662); experiment: Drug metabolism in human kidney microsomes assessed as UGT2B7-mediated unbound intrinsic glucuronidation clearance at 1 uM after 30 to 60 mins by LC-MS/MS analysis in presence of 1% bovine serum albumin; assay type: ADME
T1 sequence (P16662 whole entry): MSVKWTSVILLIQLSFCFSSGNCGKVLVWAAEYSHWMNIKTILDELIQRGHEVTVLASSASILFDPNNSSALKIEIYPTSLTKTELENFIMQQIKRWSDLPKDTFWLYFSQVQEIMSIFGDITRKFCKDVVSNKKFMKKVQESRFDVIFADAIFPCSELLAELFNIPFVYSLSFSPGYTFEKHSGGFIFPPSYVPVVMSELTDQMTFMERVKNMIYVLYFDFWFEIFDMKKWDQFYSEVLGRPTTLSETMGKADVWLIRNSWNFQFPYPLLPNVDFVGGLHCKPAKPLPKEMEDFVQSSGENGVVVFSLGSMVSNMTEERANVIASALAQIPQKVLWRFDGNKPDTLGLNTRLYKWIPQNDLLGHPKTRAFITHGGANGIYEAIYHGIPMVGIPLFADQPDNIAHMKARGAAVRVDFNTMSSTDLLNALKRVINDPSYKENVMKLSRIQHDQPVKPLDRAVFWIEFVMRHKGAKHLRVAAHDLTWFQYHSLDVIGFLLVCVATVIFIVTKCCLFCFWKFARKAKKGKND

[2] = Renal clearance in human; assay type: ADME, organism-based, Kidney; conditions: in vivo
[3] = Fraction unbound in human plasma
Liver microsome [4] = experiment: Fraction metabolized glucuronidation in human liver microsomes in presence of UDP-glucuronosyltransferase; assay type: ADME
Liver microsome [5] = experiment: Fraction metabolized glucuronidation in human liver microsomes in presence of UDP-glucuronosyltransferase and bovine serum albumin; assay type: ADME
[6] = Glucuronidation clearance in human liver microsomes; assay type: ADME
[7] = Glucuronidation clearance in human liver microsomes in presence of bovine serum albumin; assay type: ADME
[8] = Fraction unbound in human liver microsomes at 1 uM after 30 to 60 mins by LC-MS/MS analysis; assay type: ADME
[9] = Fraction unbound in human kidney microsomes at 1 uM after 30 to 60 mins by LC-MS/MS analysis; assay type: ADME
[10] = Fraction unbound in human intestinal microsomes at 1 uM after 30 to 60 mins by LC-MS/MS analysis; assay type: ADME, Intestine, Microsome
Liver microsome [11] = experiment: Fraction unbound in human liver microsomes at 1 uM after 30 to 60 mins by LC-MS/MS analysis in presence of 1% bovine serum albumin; assay type: ADME; conditions: microsomes, 1 µM
Liver microsome [12] = experiment: Unbound intrinsic glucuronidation clearance in human liver microsomes at 1 uM after 30 to 60 mins by LC-MS/MS analysis in presence of UDP-glucuronosyltransferase; assay type: ADME
Summary of the method: (§1)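 Alamethicin-activated pooled microsomes (HLM 150 donors; HKM 8; HIM 18). Drug at 1 μM final, preincubated 5 min at 37°C in 0.1 M phosphate pH 7.1 with 3.45 mM MgCl2, 1.15 mM EDTA, 115 μM saccharic acid lactone. Started with […] cofactor (5 mM final), 30–60 min. Cofactor-free controls. Parent depletion by LC-MS/MS, single-exponential k. Corrected by HLM-dialysis fu,inc. Duplicates; n=3 (HIM n=1).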

Liver microsome [13] = experiment: Unbound intrinsic glucuronidation clearance in human liver microsomes at 1 uM after 30 to 60 mins by LC-MS/MS analysis in presence of UDP-glucuronosyltransferase and 1% bovine serum albumin; assay type: ADME
[14] = Unbound intrinsic glucuronidation clearance in human kidney microsomes at 1 uM after 30 to 60 mins by LC-MS/MS analysis in presence of UDP-glucuronosyltransferase; assay type: ADME, microsome; summary of the method: as §1
[15] = biological target: T1, UDP-glucuronosyltransferase 2B7; experiment: Drug metabolism in human intestinal microsomes assessed as UGT2B7-mediated unbound intrinsic glucuronidation clearance at 1 uM after 30 to 60 mins by LC-MS/MS analysis; assay type: ADME, Intestine
[16] = Unbound intrinsic glucuronidation clearance in human kidney microsomes at 1 uM after 30 to 60 mins by LC-MS/MS analysis in presence of UDP-glucuronosyltransferase and 1% bovine serum albumin; assay type: ADME, microsome
[17] = Unbound intrinsic glucuronidation clearance in human intestinal microsomes at 1 uM after 30 to 60 mins by LC-MS/MS analysis in presence of UDP-glucuronosyltransferase; assay type: ADME, Intestine, Microsome; summary of the method: as §1
[18] = Unbound intrinsic glucuronidation clearance in human intestinal microsomes at 1 uM after 30 to 60 mins by LC-MS/MS analysis in presence of UDP-glucuronosyltransferase and 1% bovine serum albumin; assay type: ADME, Intestine, Microsome
[19] = biological target: T1, UDP-glucuronosyltransferase 2B7; experiment: Drug metabolism in human liver microsomes assessed as UGT2B7-mediated unbound intrinsic glucuronidation clearance at 1 uM after 30 to 60 mins by LC-MS/MS analysis; assay type: ADME
[20] = biological target: T1, UDP-glucuronosyltransferase 2B7; experiment: Drug metabolism in human kidney microsomes assessed as UGT2B7-mediated unbound intrinsic glucuronidation clearance at 1 uM after 30 to 60 mins by LC-MS/MS analysis; assay type: ADME
[21] = biological target: T1, UDP-glucuronosyltransferase 2B7; experiment: Drug metabolism in human liver microsomes assessed as UGT2B7-mediated unbound intrinsic glucuronidation clearance at 1 uM after 30 to 60 mins by LC-MS/MS analysis in presence of 1% bovine serum albumin; assay type: ADME
[22] = Drug metabolism in human kidney microsomes assessed as UGT1A8/2B7-mediated unbound intrinsic glucuronidation clearance at 1 uM after 30 to 60 mins by LC-MS/MS analysis in presence of 2% bovine serum albumin; assay type: ADME
Summary of the method: (§2)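 Pooled alamethicin-activated human liver, kidney or intestinal microsomes. […] Duplicate incubations of 30–60 min, with no-cofactor controls. Parent depletion read by LC-MS/MS. k from a single-exponential fit, corrected by fu,inc.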

[23] = Ratio of UGT1A8/2B7-mediated unbound intrinsic glucuronidation clearance in human kidney microsomes to UGT1A8/2B7-mediated unbound intrinsic glucuronidation clearance in human liver microsomes at 1 uM in presence of 2% bovine serum albumin; assay type: ADME
Summary of the method: (§3)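 Ratios of mean unbound CLint,UGT, each scaled per g tissue, between pooled liver, kidney and intestinal microsomes. Values come from 1 μM substrate-depletion assays in pH 7.1 phosphate at 37°C, run with or without BSA (1% for acids, 2% for bases/neutral drugs). Corrected for nonspecific binding. Kidney and liver n = 3; intestine n = 1; each in duplicate.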

[24] = Ratio of UGT1A8/2B7-mediated unbound intrinsic glucuronidation clearance in human intestinal microsomes to UGT1A8/2B7-mediated unbound intrinsic glucuronidation clearance in human liver microsomes at 1 uM in presence of 2% bovine serum albumin; assay type: ADME; summary of the method: as §3
[25] = Ratio of UGT1A8/2B7-mediated unbound intrinsic glucuronidation clearance in human kidney microsomes to UGT1A8/2B7-mediated unbound intrinsic glucuronidation clearance in human intestinal microsomes at 1 uM in presence of 2% bovine serum albumin; assay type: ADME; summary of the method: as §3
[26] = Clearance in iv dosed human; assay type: ADME, organism-based; conditions: in vivo
[27] = Ratio of drug level blood to plasma in human; assay type: ADME; conditions: blood and plasma
[28] = Fraction unbound in human liver microsomes at 1 uM […] by LC-MS/MS analysis in presence of 2% bovine serum albumin; assay type: ADME
Liver microsome [29] = experiment: Unbound intrinsic glucuronidation clearance in human liver microsomes at 1 uM after 30 to 60 mins by LC-MS/MS analysis in presence of UDP-glucuronosyltransferase and 2% bovine serum albumin; assay type: ADME; summary of the method: as §2
[30] = Drug metabolism in human intestinal microsomes assessed as UGT1A8/2B7-mediated unbound intrinsic glucuronidation clearance at 1 uM after 30 to 60 mins by LC-MS/MS analysis; assay type: ADME, Intestine; summary of the method: as §2
[31] = Ratio of UGT1A8/2B7-mediated unbound intrinsic glucuronidation clearance in human kidney microsomes to UGT1A8/2B7-mediated unbound intrinsic glucuronidation clearance in human liver microsomes at 1 uM; assay type: ADME; summary of the method: as §3
[32] = Unbound intrinsic glucuronidation clearance in human kidney microsomes at 1 uM after 30 to 60 mins by LC-MS/MS analysis in presence of UDP-glucuronosyltransferase and 2% bovine serum albumin; assay type: ADME, microsome; summary of the method: as §2
[33] = Unbound intrinsic glucuronidation clearance in human intestinal microsomes at 1 uM after 30 to 60 mins by LC-MS/MS analysis in presence of UDP-glucuronosyltransferase and 2% bovine serum albumin; assay type: ADME, Intestine, Microsome; summary of the method: as §2
[34] = Ratio of unbound intrinsic glucuronidation clearance in human intestinal microsomes in presence of 2% bovine serum albumin to unbound intrinsic glucuronidation clearance in human intestinal microsomes in absence of bovine serum albumin; assay type: ADME, Intestine, Microsome
Summary of the method: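 Ratios of mean scaled unbound CLint,UGT (per g tissue) between tissues, or between with and without BSA. Microsomal depletion assays at 1 μM, or 5 μM for propofol, in pH 7.1 phosphate at 37°C, read by LC-MS/MS. Kidney and liver n = 3, intestine n = 1, each in duplicate.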

[35] = Drug metabolism in human liver microsomes assessed as UGT1A8/2B7-mediated unbound intrinsic glucuronidation clearance at 1 uM after 30 to 60 mins by LC-MS/MS analysis; assay type: ADME; summary of the method: as §2
[36] = Drug metabolism in human kidney microsomes assessed as UGT1A8/2B7-mediated unbound intrinsic glucuronidation clearance at 1 uM after 30 to 60 mins by LC-MS/MS analysis; assay type: ADME; summary of the method: as §2
[37] = Ratio of UGT1A8/2B7-mediated unbound intrinsic glucuronidation clearance in human intestinal microsomes to UGT1A8/2B7-mediated unbound intrinsic glucuronidation clearance in human liver microsomes at 1 uM; assay type: ADME; summary of the method: as §3
[38] = Ratio of UGT1A8/2B7-mediated unbound intrinsic glucuronidation clearance in human kidney microsomes to UGT1A8/2B7-mediated unbound intrinsic glucuronidation clearance in human intestinal microsomes at 1 uM; assay type: ADME; summary of the method: as §3
[39] = Drug metabolism in human liver microsomes assessed as UGT1A8/2B7-mediated unbound intrinsic glucuronidation clearance at 1 uM after 30 to 60 mins by LC-MS/MS analysis in presence of 2% bovine serum albumin; assay type: ADME; summary of the method: as §2

## Cc1ccc(C)c(OCCCC(C)(C)C(=O)O)c1 [GEMFIBROZIL]
[1]
  CL free: 24.4 mL/min/g
[2]
  CL renal: 0.02 mL/min/kg
[3]
  fraction unbound: 0.005
Liver microsome [4]
  Drug metabolism: 0.79
Liver microsome [5]
  Drug metabolism: 0.86
[6]
  CLhep predicted: 1.78 mL/min/kg
[7]
  CLhep predicted: 1.93 mL/min/kg
[8]
  fraction unbound at 1 µM: 0.9
[9]
  fraction unbound at 1 µM: 0.9
[10]
  fraction unbound at 1 µM: 0.82
Liver microsome [11]
  Fu: 0.01
Liver microsome [12]
  CL free: 259 µL/min/mg
Liver microsome [13]
  CL free: 1840 µL/min/mg
[14]
  CL free: 265 µL/min/mg
[15]
  CL free: 0.492 mL/min/g
[16]
  CL free: 1910 µL/min/mg
[17]
  CL free: 23.9 µL/min/mg
[18]
  CL free: 40 µL/min/mg
[19]
  CL free: 10.4 mL/min/g
[20]
  CL free: 3.39 mL/min/g
[21]
  CL free: 73.6 mL/min/g

## C=CCN1CC[C@]23c4c5ccc(O)c4O[C@H]2C(=O)CC[C@@]3(O)[C@H]1C5 [NALOXONE]
[22]
  CL free: 0.675 mL/min/g
[23]
  Ratio: 0.304
[24]
  Ratio: 0.131
[25]
  Ratio: 2.31
[26]
  clearance: 21.7 mL/min/kg
[3]
  fraction unbound: 0.57
[27]
  blood plasma ratio: 1
Liver microsome [4]
  Drug metabolism: 0.65
Liver microsome [5]
  Drug metabolism: 0.89
[6]
  CLhep predicted: 14.1 mL/min/kg
[7]
  CLhep predicted: 19.3 mL/min/kg
[8]
  fraction unbound at 1 µM: 1
[9]
  fraction unbound at 1 µM: 1
[10]
  fraction unbound at 1 µM: 1
[28]
  fraction unbound at 1 µM: 0.96
Liver microsome [12]
  CL free: 10 µL/min/mg
Liver microsome [29]
  CL free: 55.6 µL/min/mg
[14]
  CL free: 10.9 µL/min/mg
[30]
  CL free: 0.01 mL/min/g
[31]
  Ratio: 0.348
[32]
  CL free: 52.7 µL/min/mg
[17]
  CL free: 0.502 µL/min/mg
[33]
  CL free: 14.2 µL/min/mg
[34]
  Ratio: 28
[35]
  CL free: 0.402 mL/min/g
[36]
  CL free: 0.14 mL/min/g
[37]
  Ratio: 0.026
[38]
  Ratio: 13.5
[39]
  CL free: 2.22 mL/min/g
